Source: ChEMBL document CHEMBL4118253, “Expedient synthesis and biological evaluation of alkenyl acyclic nucleoside phosphonate prodrugs” (Bioorg Med Chem, 2018)

How the values were obtained:
Influenza A virus [1] = experiment: Antiviral activity against Influenza A virus H1N1 infected in MDCK cells assessed as inhibition of virus-induced cytopathicity by MTS assay; assay type: functional, organism-based
Influenza A virus H3N2 [2] = experiment: Antiviral activity against Influenza A virus H3N2 infected in MDCK cells assessed as inhibition of virus-induced cytopathicity by MTS assay; assay type: functional, organism-based
Influenza B virus [3] = experiment: Antiviral activity against Influenza B virus infected in MDCK cells assessed as inhibition of virus-induced cytopathicity by MTS assay; assay type: functional, organism-based
[4] = Cytotoxicity against MDCK cells assessed as alteration of cell morphology by microscopic analysis; assay type: cell-based, Canis lupus familiaris; details: dog
Influenza A virus [5] = experiment: Antiviral activity against Influenza A virus H1N1 infected in MDCK cells assessed as inhibition of virus-induced visual cytopathicity; assay type: functional, organism-based
Influenza A virus H3N2 [6] = experiment: Antiviral activity against Influenza A virus H3N2 infected in MDCK cells assessed as inhibition of virus-induced visual cytopathicity; assay type: functional, organism-based
Influenza B virus [7] = experiment: Antiviral activity against Influenza B virus infected in MDCK cells assessed as inhibition of virus-induced visual cytopathicity; assay type: functional, organism-based
Human alphaherpesvirus 1 [8] = experiment: Antiviral activity against acyclovir-resistant thymidine kinase deficient Herpes simplex virus 1 KOS infected in HEL cells assessed as inhibition of virus-induced cytopathicity; assay type: functional, organism-based; details: Human alphaherpesvirus 1, KOS
Vaccinia virus = experiment: Antiviral activity against Vaccinia virus infected in HEL cells assessed as inhibition of virus-induced cytopathicity; assay type: functional, organism-based; details: Orthopoxvirus vaccinia
[9] = Cytotoxicity against HEL cells assessed as alteration of cell morphology by microscopic analysis; assay type: cell-based; details: human
How it was run: (§1)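 The value is the minimal cytotoxic concentration (MCC), the lowest concentration that causes a microscopically visible change in cell morphology. It was read in the same HEL or Vero cell cultures used for the antiviral tests.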

Human alphaherpesvirus 1 [10] = experiment: Antiviral activity against Herpes simplex virus 1 KOS infected in HEL cells assessed as inhibition of virus-induced cytopathicity; assay type: functional, organism-based; details: Human alphaherpesvirus 1, KOS
Human alphaherpesvirus 2 = experiment: Antiviral activity against Herpes simplex virus 2 G infected in HEL cells assessed as inhibition of virus-induced cytopathicity; assay type: functional, organism-based; details: Human alphaherpesvirus 2, strain G
Human adenovirus 2 = experiment: Antiviral activity against Adenovirus 2 infected in HEL cells assessed as inhibition of virus-induced cytopathicity; assay type: functional, organism-based; details: Human mastadenovirus C
Human coronavirus 229E = experiment: Antiviral activity against Human coronavirus 229E infected in HEL cells assessed as inhibition of virus-induced cytopathicity; assay type: functional, organism-based
Human respirovirus 3 = experiment: Antiviral activity against Parainfluenza virus 3 infected in human HeLa cells assessed as inhibition of virus-induced cytopathicity; assay type: functional, organism-based; details: Human respirovirus 3, HeLa
[11] = system: Mammalian orthoreovirus 1; experiment: Antiviral activity against Reovirus-1 infected in human HeLa cells assessed as inhibition of virus-induced cytopathicity; assay type: functional, organism-based; details: Mammalian orthoreovirus 1, HeLa
[12] = system: Vesicular stomatitis virus; experiment: Antiviral activity against Vesicular stomatitis virus infected in human HeLa cells assessed as inhibition of virus-induced cytopathicity; assay type: functional, organism-based
[13] = system: Respiratory syncytial virus; experiment: Antiviral activity against Respiratory syncytial virus infected in human HeLa cells assessed as inhibition of virus-induced cytopathicity; assay type: functional, organism-based
Human alphaherpesvirus 3 [14] = experiment: Antiviral activity against thymidine kinase expressing Varicella-Zoster virus infected in HEL cells assessed as reduction in virus plaque formation; assay type: functional, organism-based; details: Human alphaherpesvirus 3, HEL
Human alphaherpesvirus 3 [15] = experiment: Antiviral activity against thymidine kinase deficient Varicella-Zoster virus infected in HEL cells assessed as reduction in virus plaque formation; assay type: functional, organism-based; details: Human alphaherpesvirus 3, HEL
Human betaherpesvirus 5 [16] = experiment: Antiviral activity against Human cytomegalovirus AD169 infected in HEL cells assessed as inhibition of virus-induced cytopathicity; assay type: functional, organism-based; details: Human betaherpesvirus 5, AD169, HEL
Human betaherpesvirus 5 [17] = experiment: Antiviral activity against Human cytomegalovirus Davis infected in HEL cells assessed as inhibition of virus-induced cytopathicity; assay type: functional, organism-based; details: Human betaherpesvirus 5, Davis
Sindbis virus = experiment: Antiviral activity against Sindbis Virus infected in African green monkey Vero cells assessed as inhibition of virus-induced cytopathicity; assay type: functional, organism-based
Coxsackievirus B4 = experiment: Antiviral activity against Coxsackie virus B4 infected in African green monkey Vero cells assessed as inhibition of virus-induced cytopathicity; assay type: functional, organism-based; details: Enterovirus B
Punta Toro virus = experiment: Antiviral activity against Punta Toro virus infected in African green monkey Vero cells assessed as inhibition of virus-induced cytopathicity; assay type: functional, organism-based
Yellow fever virus = experiment: Antiviral activity against Yellow fever virus infected in African green monkey Vero cells assessed as inhibition of virus-induced cytopathicity; assay type: functional, organism-based
[18] = Cytotoxicity against African green monkey Vero cells assessed as alteration of cell morphology by microscopic analysis; assay type: cell-based; details: chlorocebus sabaeus; how it was run: as §1
[19] = Cytotoxicity against human HeLa cells assessed as alteration of cell morphology by microscopic analysis; assay type: cell-based

Row | Structure (SMILES) | EC50 (Influenza A virus [1]) | EC50 (Influenza A virus H3N2 [2]) | EC50 (Influenza B virus [3]) | MCC [4] | EC50 (Influenza A virus [5]) | EC50 (Influenza A virus H3N2 [6]) | EC50 (Influenza B virus [7]) | EC50 (Human alphaherpesvirus 1 [8]) | EC50 (Vaccinia virus) | MCC [9] | EC50 (Human adenovirus 2) | EC50 (Human respirovirus 3) | EC50 [11] | EC50 [13] | EC50 (Human alphaherpesvirus 3 [15]) | EC50 (Human betaherpesvirus 5 [17]) | EC50 (Sindbis virus) | EC50 (Coxsackievirus B4) | EC50 (Punta Toro virus) | MCC [18] | also measured
1 | NC12CC3CC(CC(C3)C1)C2 [AMANTADINE] | 1.4 µM | 1.6 µM | > 100 µM | > 100 µM | 1.8 µM | 2 µM | > 100 µM |  |  |  |  |  |  |  |  |  |  |  |  |  | 
2 | Nc1nc2c(ncn2COCCO)c(=O)[nH]1 [ACYCLOVIR] |  |  |  |  |  |  |  | 126 µM | > 250 µM | 250 to 440 µM |  |  |  |  |  |  |  |  |  |  | 
3 | C/C(=C\CP(=O)(N[C@@H](C)C(=O)OCc1ccccc1)Oc1cccc2ccccc12)Cn1ccc(=O)[nH]c1=O (stereo partly specified) | > 100 µM | > 100 µM | > 100 µM | > 100 µM | > 100 µM | > 100 µM | > 100 µM | > 100 µM | > 100 µM | > 100 µM | > 100 µM | > 100 µM | > 100 µM | > 100 µM | 58.5 µM | > 100 µM | > 100 µM | > 100 µM | > 100 µM | > 100 µM | EC50 (Human alphaherpesvirus 1 [10]): > 100 µM; EC50 (Human alphaherpesvirus 2): > 100 µM; EC50 (Human coronavirus 229E): > 100 µM; EC50 [12]: > 100 µM; EC50 (Human alphaherpesvirus 3 [14]): 100 µM; EC50 (Human betaherpesvirus 5 [16]): > 100 µM; EC50 (Yellow fever virus): > 100 µM; MCC [19]: > 100 µM
4 | C/C(=C/CP(=O)(N[C@@H](C)C(=O)OCc1ccccc1)Oc1cccc2c1CCCC2)Cn1cc(C)c(=O)[nH]c1=O (stereo partly specified) | > 100 µM | > 100 µM | > 100 µM | > 100 µM | > 100 µM | > 100 µM | > 100 µM | > 100 µM | > 100 µM | > 100 µM | > 100 µM | > 100 µM | > 100 µM | > 100 µM | 65.1 µM | 76.5 µM | > 100 µM | > 100 µM | > 100 µM | ≥ 20 µM | EC50 (Human alphaherpesvirus 1 [10]): > 100 µM; EC50 (Human alphaherpesvirus 2): > 100 µM; EC50 (Human coronavirus 229E): > 100 µM; EC50 [12]: > 100 µM; EC50 (Human alphaherpesvirus 3 [14]): 17 µM; EC50 (Yellow fever virus): > 100 µM; MCC [19]: ≥ 20 µM
5 | CCOC(=O)C1=C[C@@H](OC(CC)CC)[C@H](NC(C)=O)[C@@H](N)C1 [OSELTAMIVIR] | 0.2 µM | > 100 µM |  | > 100 µM | 1.5 µM | > 100 µM | 2.9 µM |  |  |  |  |  |  |  |  |  |  |  |  |  | 
6 | Cc1cn([C@H]2C[C@H](F)[C@@H](CO)O2)c(=O)[nH]c1=O [ALOVUDINE] |  |  |  |  |  |  |  |  |  | > 250 µM | 1.2 µM |  |  |  |  |  |  |  |  |  | 
7 | C/C(=C/CP(=O)(N[C@@H](C)C(=O)OC(C)C)Oc1cccc2c1CCCC2)Cn1cc(C)c(=O)[nH]c1=O (stereo partly specified) | > 100 µM | > 100 µM | > 100 µM | 100 µM | > 100 µM | > 100 µM | > 100 µM | > 100 µM | > 100 µM | 100 µM | > 100 µM | > 100 µM | > 100 µM | > 100 µM | > 20 µM | > 20 µM | 45 µM | 58 µM | 45 µM | > 100 µM | EC50 (Human alphaherpesvirus 1 [10]): > 100 µM; EC50 (Human alphaherpesvirus 2): > 100 µM; EC50 (Human coronavirus 229E): > 100 µM; EC50 [12]: > 100 µM; EC50 (Human alphaherpesvirus 3 [14]): > 20 µM; EC50 (Yellow fever virus): 58 µM; MCC [19]: > 100 µM
8 | Nc1nc2c(ncn2COC(CO)CO)c(=O)[nH]1 [GANCICLOVIR] |  |  |  |  |  |  |  |  | > 100 µM | > 100 µM |  |  |  |  |  | 2.29 µM |  |  |  |  | EC50 (Human betaherpesvirus 5 [16]): 11.4 µM
9 | O=c1[nH]c(=O)n([C@H]2C[C@H](O)[C@@H](CO)O2)cc1/C=C/Br [BRIVUDINE] |  |  |  |  |  |  |  |  | 19 µM | 250 to 300 µM |  |  |  |  | 0.57 µM |  |  |  |  |  | 
10 | NC(=O)c1ncn([C@@H]2O[C@H](CO)[C@@H](O)[C@H]2O)n1 [RIBAVIRIN] |  |  |  | > 100 µM |  |  |  |  |  |  |  | 95 µM | > 250 µM | 25 µM |  |  | > 250 µM | > 250 µM |  | > 250 µM | EC50 (Yellow fever virus): > 250 µM; MCC [19]: > 250 µM
11 | Nc1ccn(C[C@@H](CO)OCP(=O)(O)O)c(=O)n1 [CIDOFOVIR] |  |  |  |  |  |  |  |  | 37 µM | > 250 µM | 22 µM |  |  |  |  |  |  |  |  |  | EC50 (Human betaherpesvirus 5 [16]): 1.24 µM
12 | CC(N)C12CC3CC(CC(C3)C1)C2 (stereo unspecified) [RIMANTADINE] | > 200 µM | 0.7 µM | > 200 µM | > 200 µM | > 200 µM | 0.4 µM | > 200 µM |  |  |  |  |  |  |  |  |  |  |  |  |  | 
13 | C/C(=C\CP(=O)(N[C@@H](C)C(=O)OC(C)C)Oc1cccc2ccccc12)Cn1cc(C)c(=O)[nH]c1=O (stereo partly specified) | > 100 µM | > 100 µM | > 100 µM | > 100 µM | > 100 µM | > 100 µM | > 100 µM | > 100 µM | > 100 µM | > 100 µM | > 100 µM | > 100 µM | > 100 µM | > 100 µM | > 100 µM | > 100 µM | > 100 µM | > 100 µM | > 100 µM | ≥ 20 µM | EC50 (Human alphaherpesvirus 1 [10]): > 100 µM; EC50 (Human alphaherpesvirus 2): > 100 µM; EC50 (Human coronavirus 229E): > 100 µM; EC50 [12]: > 100 µM; EC50 (Human betaherpesvirus 5 [16]): > 100 µM; EC50 (Yellow fever virus): > 100 µM; MCC [19]: ≥ 20 µM
14 | Nc1ccn([C@H]2CC[C@@H](CO)O2)c(=O)n1 [ZALCITABINE] |  |  |  |  |  |  |  |  |  | > 250 µM | 10 µM |  |  |  |  |  |  |  |  |  | 
15 | COc1c(C)c2c(c(O)c1C/C=C(\C)CCC(=O)O)C(=O)OC2 [MYCOPHENOLIC ACID] |  |  |  |  |  |  |  |  |  |  |  | 0.4 µM | 6.8 µM |  |  |  |  | > 100 µM | 6.1 µM | > 100 µM | 
